Assay results from ChEMBL document CHEMBL1914368, “Imidazo[1,5-a]quinoxalines as irreversible BTK inhibitors for the treatment of rheumatoid arthritis” (Bioorg Med Chem Lett, 2011).
pEC50, pIC50: −log10 of the molar value.

Legend:
[1] = target: T1, Tyrosine-protein kinase BTK (Homo sapiens, UniProt Q06187); assay: Inhibition of human full-length BTK expressed in Sf9 cells using FAM-Srctide peptide as substrate after 60 mins by TR-FRET Assay
[2] = target: T2, Tyrosine-protein kinase Lyn (Homo sapiens, UniProt P07948); assay: Inhibition of LYN-A expressed in Sf9 cells after 60 mins by TR-FRET Assay
[3] = Inhibition of anti-IgM-stimulated human B cell proliferation assessed as [3H]thymidine incorporation preincubated for 30 mins measured after 3 days; assay type: functional, cell-based; conditions: for IC50: b cell; for pIC50: Homo sapiens, B-cell, read-out: IC50
[4] = target: T3, Aryl hydrocarbon receptor (Mus musculus, UniProt P30561); assay: Agonist activity at Ah receptor in genetically engineered mouse cells expressing firefly luciferase gene by CALUX transactivational assay; assay type: functional
T3 sequence (P30561 whole entry): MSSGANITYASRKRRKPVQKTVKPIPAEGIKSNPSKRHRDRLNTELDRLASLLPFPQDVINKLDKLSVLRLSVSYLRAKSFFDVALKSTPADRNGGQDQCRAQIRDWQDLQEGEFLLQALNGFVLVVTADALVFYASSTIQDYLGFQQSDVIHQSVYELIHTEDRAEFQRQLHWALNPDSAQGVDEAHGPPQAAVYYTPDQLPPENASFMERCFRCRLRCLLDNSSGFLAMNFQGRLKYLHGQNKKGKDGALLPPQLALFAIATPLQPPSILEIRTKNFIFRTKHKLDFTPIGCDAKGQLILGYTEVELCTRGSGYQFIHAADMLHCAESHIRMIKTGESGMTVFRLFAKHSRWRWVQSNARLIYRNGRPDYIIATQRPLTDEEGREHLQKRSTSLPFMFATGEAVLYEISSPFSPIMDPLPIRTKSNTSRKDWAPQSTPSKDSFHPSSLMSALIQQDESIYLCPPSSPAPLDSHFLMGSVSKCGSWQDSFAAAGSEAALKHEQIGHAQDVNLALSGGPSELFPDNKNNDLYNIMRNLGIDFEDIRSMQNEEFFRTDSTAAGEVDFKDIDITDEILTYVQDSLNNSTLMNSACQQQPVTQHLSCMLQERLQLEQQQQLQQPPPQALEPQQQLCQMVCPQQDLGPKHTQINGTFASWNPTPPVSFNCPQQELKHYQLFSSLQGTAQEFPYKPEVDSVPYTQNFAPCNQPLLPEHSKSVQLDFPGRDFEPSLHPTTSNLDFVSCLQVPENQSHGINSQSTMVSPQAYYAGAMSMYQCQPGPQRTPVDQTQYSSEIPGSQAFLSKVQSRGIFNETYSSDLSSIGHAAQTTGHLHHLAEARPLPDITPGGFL

[5] = target: T4, Proto-oncogene tyrosine-protein kinase Src (Homo sapiens, UniProt P12931); assay: Inhibition cSRC expressed in Sf9 cells after 60 mins by TR-FRET Assay
[6] = target: T1, Tyrosine-protein kinase BTK; assay: Inhibition of human full-length BTK expressed in Sf9 cells using FAM-Srctide peptide as substrate preincubated for 60 mins measured after 60 mins by TR-FRET Assay
Summary of the method: (§1)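 The compound was pre-incubated with the kinase before the enzymatic reaction was started. IC50 values are averages of two or more determinations.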

[7] = target: T2, Tyrosine-protein kinase Lyn; assay: Inhibition of LYN-A expressed in Sf9 cells preincubated for 60 mins measured after 60 mins by TR-FRET Assay; summary of the method: as §1
[8] = target: Tyrosine-protein kinase Lck (Homo sapiens, UniProt P06239); assay: Inhibition of C-terminal His6-tagged human full-length LCK expressed in Sf9 cells preincubated for 60 mins measured after 60 mins by TR-FRET Assay
[9] = target: T4, Proto-oncogene tyrosine-protein kinase Src; assay: Inhibition cSRC expressed in Sf9 cells preincubated for 60 mins measured after 60 mins by TR-FRET Assay
[10] = target: T5, Epidermal growth factor receptor (Homo sapiens, UniProt P00533); assay: Inhibition of EGFR preincubated for 60 mins measured after 60 mins by TR-FRET Assay
[11] = target: T5, Epidermal growth factor receptor; assay: Inhibition of EGFR after 60 mins by TR-FRET Assay
[12] = AUC (0 to infinity) in mouse at 2 mg/kg, iv; assay type: ADME, organism-based; design: time infinity, dose 2 mg/kg, route intravenous; conditions: plasma
[13] = AUC (0 to infinity) in mouse at 10 mg/kg, po; assay type: ADME, organism-based; design: time infinity, dose 10 mg/kg, route oral; conditions: plasma
[14] = Half life in mouse at 2 mg/kg, iv; assay type: ADME, organism-based; design: dose 2 mg/kg, route intravenous; conditions: in vivo
[15] = Half life in mouse at 10 mg/kg, po; assay type: ADME, organism-based; design: dose 10 mg/kg, route oral; conditions: in vivo
[16] = Clearance in mouse at 2 mg/kg, iv; assay type: ADME, organism-based; design: dose 2 mg/kg, route intravenous; conditions: in vivo
[17] = Volume of distribution at steady state in mouse at 2 mg/kg, iv; assay type: ADME, organism-based; design: dose 2 mg/kg, route intravenous; conditions: in vivo, read-out: Vdss
Summary of the method: (§2)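 Mouse pharmacokinetics from single dosing at 2 mg/kg iv and 10 mg/kg po. The study derived AUC, T1/2, clearance, Vss, Tmax, Cmax and oral bioavailability (%F) from the paired iv and po arms.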

[18] = Tmax in mouse at 10 mg/kg, po; assay type: ADME, organism-based; design: dose 10 mg/kg, route oral; conditions: in vivo; summary of the method: as §2
[19] = Cmax in mouse at 10 mg/kg, po; assay type: ADME, organism-based; design: dose 10 mg/kg, route oral; conditions: in vivo
[20] = Oral bioavailability in mouse at 10 mg/kg; assay type: ADME, organism-based; conditions: in vivo; summary of the method: as §2

T1 sequence (Q06187 whole entry): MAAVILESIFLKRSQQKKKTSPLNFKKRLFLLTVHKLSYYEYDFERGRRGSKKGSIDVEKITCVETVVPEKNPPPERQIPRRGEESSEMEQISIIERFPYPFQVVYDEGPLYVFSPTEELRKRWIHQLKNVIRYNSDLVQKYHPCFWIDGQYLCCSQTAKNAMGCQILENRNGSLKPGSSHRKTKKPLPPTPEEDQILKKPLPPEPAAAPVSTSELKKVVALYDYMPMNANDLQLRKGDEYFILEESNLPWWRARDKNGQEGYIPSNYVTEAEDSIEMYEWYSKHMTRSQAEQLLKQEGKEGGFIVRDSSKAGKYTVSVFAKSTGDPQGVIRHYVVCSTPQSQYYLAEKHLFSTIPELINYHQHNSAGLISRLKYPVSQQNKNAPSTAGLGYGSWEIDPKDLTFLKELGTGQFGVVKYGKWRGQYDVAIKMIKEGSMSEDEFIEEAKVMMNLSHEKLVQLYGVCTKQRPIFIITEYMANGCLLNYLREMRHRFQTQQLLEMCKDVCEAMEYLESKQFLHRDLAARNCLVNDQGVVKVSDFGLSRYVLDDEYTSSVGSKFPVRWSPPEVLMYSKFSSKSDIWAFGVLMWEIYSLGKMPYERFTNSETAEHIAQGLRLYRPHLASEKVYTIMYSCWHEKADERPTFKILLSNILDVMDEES
T2 sequence (P07948 whole entry): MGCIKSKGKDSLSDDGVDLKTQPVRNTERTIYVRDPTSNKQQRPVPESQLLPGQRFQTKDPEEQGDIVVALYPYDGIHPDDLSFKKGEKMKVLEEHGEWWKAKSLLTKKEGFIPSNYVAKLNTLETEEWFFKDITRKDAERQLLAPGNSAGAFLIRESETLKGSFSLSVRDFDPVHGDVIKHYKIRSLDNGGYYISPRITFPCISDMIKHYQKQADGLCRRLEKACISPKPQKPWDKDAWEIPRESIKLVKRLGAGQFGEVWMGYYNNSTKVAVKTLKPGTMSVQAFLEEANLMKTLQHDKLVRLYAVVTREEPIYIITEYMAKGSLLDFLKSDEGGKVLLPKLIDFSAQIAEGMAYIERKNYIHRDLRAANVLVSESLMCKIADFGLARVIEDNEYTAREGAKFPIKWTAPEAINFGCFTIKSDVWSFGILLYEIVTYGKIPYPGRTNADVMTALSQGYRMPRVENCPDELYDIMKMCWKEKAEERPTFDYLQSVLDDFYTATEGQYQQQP
T4 sequence (P12931 2-536 limits assumed): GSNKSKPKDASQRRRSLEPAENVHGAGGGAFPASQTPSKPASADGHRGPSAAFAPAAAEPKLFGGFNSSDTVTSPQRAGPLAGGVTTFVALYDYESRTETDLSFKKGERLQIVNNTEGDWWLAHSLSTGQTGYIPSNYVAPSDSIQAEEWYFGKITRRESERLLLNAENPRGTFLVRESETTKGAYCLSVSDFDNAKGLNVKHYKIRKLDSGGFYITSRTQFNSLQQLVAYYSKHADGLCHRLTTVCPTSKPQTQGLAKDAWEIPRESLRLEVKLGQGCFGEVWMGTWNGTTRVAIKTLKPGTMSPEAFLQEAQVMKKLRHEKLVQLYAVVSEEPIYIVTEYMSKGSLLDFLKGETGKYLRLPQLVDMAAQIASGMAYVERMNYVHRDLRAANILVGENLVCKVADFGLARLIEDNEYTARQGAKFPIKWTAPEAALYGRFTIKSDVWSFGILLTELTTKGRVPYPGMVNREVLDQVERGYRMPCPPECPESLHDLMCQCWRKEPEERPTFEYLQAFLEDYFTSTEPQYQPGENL
T5 sequence (P00533 whole entry): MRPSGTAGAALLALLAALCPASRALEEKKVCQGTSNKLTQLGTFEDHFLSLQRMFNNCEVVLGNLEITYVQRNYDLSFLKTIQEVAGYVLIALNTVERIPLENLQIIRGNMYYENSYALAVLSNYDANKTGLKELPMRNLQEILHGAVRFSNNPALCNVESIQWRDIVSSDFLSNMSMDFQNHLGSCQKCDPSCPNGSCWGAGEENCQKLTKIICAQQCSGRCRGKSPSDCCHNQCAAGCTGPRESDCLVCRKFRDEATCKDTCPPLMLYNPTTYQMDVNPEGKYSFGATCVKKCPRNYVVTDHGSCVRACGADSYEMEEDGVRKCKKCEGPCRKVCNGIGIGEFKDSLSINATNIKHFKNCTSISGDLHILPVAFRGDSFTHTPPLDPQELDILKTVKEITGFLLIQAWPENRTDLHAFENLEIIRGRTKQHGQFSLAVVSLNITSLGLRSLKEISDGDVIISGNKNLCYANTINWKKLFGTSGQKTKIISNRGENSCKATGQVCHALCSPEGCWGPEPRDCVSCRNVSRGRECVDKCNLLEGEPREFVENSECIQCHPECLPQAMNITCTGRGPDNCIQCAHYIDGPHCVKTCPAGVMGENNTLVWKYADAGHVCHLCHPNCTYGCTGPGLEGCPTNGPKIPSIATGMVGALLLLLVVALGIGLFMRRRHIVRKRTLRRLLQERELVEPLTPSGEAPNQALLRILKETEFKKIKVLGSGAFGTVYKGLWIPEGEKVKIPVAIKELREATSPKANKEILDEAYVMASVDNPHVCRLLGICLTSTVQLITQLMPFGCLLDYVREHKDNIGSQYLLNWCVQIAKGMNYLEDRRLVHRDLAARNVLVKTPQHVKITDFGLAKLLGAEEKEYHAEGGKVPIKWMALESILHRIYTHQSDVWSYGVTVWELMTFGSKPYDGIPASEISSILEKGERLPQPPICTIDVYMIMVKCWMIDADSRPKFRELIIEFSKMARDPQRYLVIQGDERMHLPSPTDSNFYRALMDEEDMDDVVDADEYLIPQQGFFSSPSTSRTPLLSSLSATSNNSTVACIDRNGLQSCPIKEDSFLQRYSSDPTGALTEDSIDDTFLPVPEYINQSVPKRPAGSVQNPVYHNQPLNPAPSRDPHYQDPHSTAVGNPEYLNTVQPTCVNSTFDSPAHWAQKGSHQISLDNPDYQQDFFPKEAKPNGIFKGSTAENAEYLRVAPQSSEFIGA
Sequence of Tyrosine-protein kinase Lck (P06239 whole entry): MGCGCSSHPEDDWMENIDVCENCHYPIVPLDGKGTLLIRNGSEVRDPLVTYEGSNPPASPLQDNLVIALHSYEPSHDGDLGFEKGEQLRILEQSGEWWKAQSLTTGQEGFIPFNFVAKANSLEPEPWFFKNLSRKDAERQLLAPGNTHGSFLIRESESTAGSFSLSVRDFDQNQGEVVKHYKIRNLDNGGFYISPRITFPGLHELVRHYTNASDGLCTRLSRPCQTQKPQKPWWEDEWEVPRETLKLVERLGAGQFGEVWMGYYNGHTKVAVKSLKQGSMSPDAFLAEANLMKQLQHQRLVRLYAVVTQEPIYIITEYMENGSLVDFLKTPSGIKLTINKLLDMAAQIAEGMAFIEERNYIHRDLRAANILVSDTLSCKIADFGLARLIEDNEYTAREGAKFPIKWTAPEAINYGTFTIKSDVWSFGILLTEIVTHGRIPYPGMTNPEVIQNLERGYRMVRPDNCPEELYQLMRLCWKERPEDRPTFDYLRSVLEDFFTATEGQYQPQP

Row | pIC50 [1] | pIC50 [2] | SMILES | pIC50 [3] | other results
1 | 7.12 | 6.31 | Cc1c(O)cccc1Nc1nc2ccc(N(C)C(=O)/C=C/CN(C)C)cc2n2cncc12 | – | IC50 [3]: Not Active
2 | 7.72 | 6.27 | CCN(C(=O)/C=C/CN(C)C)c1cc2c(cc1OC)nc(Nc1ccccc1C)c1cncn12 | 7.79 | –
3 | 5.91 | 6.25 | CNc1ccc2nc(Oc3ccc(F)cc3C)c3cncn3c2c1 | – | –
4 | 8.02 | 4.98 | Cc1cc(F)ccc1Oc1nc2cc(F)c(N(C)C(=O)/C=C/CN(C)C)cc2n2cncc12 | 7.49 | –
5 | 9.07 | 7.67 | COc1cc2nc(Nc3ccccc3C)c3cncn3c2cc1NC(=O)C#CCN1CCCCC1 | – | –
6 | 8.18 | 5.43 | Cc1cc(F)ccc1Oc1nc2ccc(N(C)C(=O)/C=C/CN(C)C)cc2n2cncc12 | 6.64 | pEC50 [4]: < 5.00
7 | 7.99 | 7.35 | Cc1cccc(Cl)c1Nc1nc2ccc(N(C)C(=O)/C=C/CN(C)C)cc2n2cncc12 | – | IC50 [3]: Not Active
8 | 7.88 | 5.78 | Cc1ccc(Cl)cc1Nc1nc2ccc(N(C)C(=O)/C=C/CN(C)C)cc2n2cncc12 | 7.27 | –
9 | 7.22 | 5.63 | Cc1c(Cl)cccc1Nc1nc2ccc(N(C)C(=O)/C=C/CN(C)C)cc2n2cncc12 | – | IC50 [3]: Not Active
10 | 8.40 | 6.21 | Cc1ccccc1Nc1nc2ccc(N(C)C(=O)/C=C/CN(C)C)cc2n2cncc12 | 8.50 | –
11 | 8.60 | 6.53 | C=C(CN1CCOCC1)C(=O)Nc1cc2c(cc1OC)nc(Nc1ccccc1C)c1cncn12 | – | –
12 | 8.81 | 7.96 | Cc1ccc(O)cc1Nc1nc2ccc(N(C)C(=O)/C=C/CN(C)C)cc2n2cncc12 | 8.59 | –
13 | 8.12 | 6.42 | Cc1cc(Cl)ccc1Nc1nc2ccc(N(C)C(=O)/C=C/CN(C)C)cc2n2cncc12 | 8.39 | –
14 | 8.17 | 5.51 | Cc1ccc(F)cc1Nc1nc2cc(F)c(N(C)C(=O)/C=C/CN(C)C)cc2n2cncc12 | 7.63 | –
15 | 7.91 | 6.46 | Cc1cc(O)ccc1Nc1nc2ccc(N(C)C(=O)/C=C/CN(C)C)cc2n2cncc12 | 8.99 | –
16 | 7.40 | 7.72 | CNc1cc2c(cc1F)nc(Nc1ccccc1C)c1cncn12 | – | –
17 | – | – | Clc1cc2c(cc1Cl)Oc1cc(Cl)c(Cl)cc1O2 [2,3,7,8-TETRACHLORODIBENZO-P-DIOXIN] | – | pEC50 [4]: 10.52
18 | 6.17 | 6.89 | CNc1cc2c(cc1F)nc(Oc1ccccc1C)c1cncn12 | – | –
19 | 8.26 | 5.22 | Cc1ccccc1Oc1nc2cc(F)c(N(C)C(=O)/C=C/CN(C)C)cc2n2cncc12 | 7.76 | –

Row | pIC50 [1] | pIC50 [2] | SMILES | pIC50 [3] | other results
20 | 7.77 | 8.81 | Cc1ccc(NC(=O)c2cccc(C(F)(F)F)c2)cc1Nc1nc2ccc(N(C)C(=O)/C=C/CN(C)C)cc2n2cncc12 | – | IC50 [3]: Not Active
21 | 8.32 | 5.89 | Cc1ccccc1Nc1nc2cc(Cl)c(N(C)C(=O)/C=C/CN(C)C)cc2n2cncc12 | 8.66 | –
22 | 7.89 | 5.13 | Cc1ccc(F)cc1Oc1nc2cc(F)c(N(C)C(=O)/C=C/CN(C)C)cc2n2cncc12 | 6.84 | –
23 | 9.07 | 7.33 | COc1cc2nc(Nc3ccccc3C)c3cncn3c2cc1NC(=O)C#CCN1CCOCC1 | – | –
24 | 9.05 | 7.96 | COc1cc2nc(Nc3ccccc3C)c3cncn3c2cc1NC(=O)/C=C/CN(C)C | – | IC50 [3]: Not Active
25 | 7.14 | 7.40 | CNc1ccc2nc(Nc3cc(F)ccc3C)c3cncn3c2c1 | – | –
26 | 5.37 | < 4.30 | CN(C)C/C=C/C(=O)N(C)c1ccc2nc(Cl)c3cncn3c2c1 | – | IC50 [3]: Not Active
27 | 8.48 | 5.85 | Cc1ccc(F)cc1Nc1nc2ccc(N(C)C(=O)/C=C/CN(C)C)cc2n2cncc12 | 8.31 | pEC50 [4]: < 5.00
28 | 7.98 | 6.78 | Cc1cccc(O)c1Nc1nc2ccc(N(C)C(=O)/C=C/CN(C)C)cc2n2cncc12 | 7.35 | –
29 | 8.53 | 6.15 | Cc1cc(F)ccc1Nc1nc2ccc(N(C)C(=O)/C=C/CN(C)C)cc2n2cncc12 | 8.70 | –
30 | 8.27 | 5.46 | Cc1cc(F)ccc1Nc1nc2cc(F)c(N(C)C(=O)/C=C/CN(C)C)cc2n2cncc12 | 8.09 | –
31 | 8.72 | 6.49 | Cc1c(F)cccc1Nc1nc2ccc(N(C)C(=O)/C=C/CN(C)C)cc2n2cncc12 | 8.50 | –
32 | 7.34 | 5.70 | COc1cc2nc(Nc3ccccc3C)c3cncn3c2cc1N(CC1CC1)C(=O)/C=C/CN(C)C | 7.37 | –
33 | 8.02 | 5.80 | Cc1cc(F)ccc1Nc1nc2cc(Cl)c(N(C)C(=O)/C=C/CN(C)C)cc2n2cncc12 | 8.62 | –
34 | 8.74 | 5.67 | CN(C)C/C=C/C(=O)N(C)c1cc2c(cc1F)nc(Nc1ccccc1Cl)c1cncn12 | 8.17 | –
35 | 8.30 | 5.70 | CN(C)C/C=C/C(=O)N(C)c1cc2c(cc1Cl)nc(Nc1ccccc1Cl)c1cncn12 | 8.36 | –
36 | 8.40 | 5.47 | Cc1ccc(F)cc1Nc1nc2cc(Cl)c(N(C)C(=O)/C=C/CN(C)C)cc2n2cncc12 | 8.23 | pEC50 [4]: < 5.00; pIC50 [5]: 5.79; pIC50 [6]: 8.59; pIC50 [7]: 5.52; pIC50 [8]: 5.55; pIC50 [9]: 6.39; pIC50 [10]: 8.47; pIC50 [11]: 7.17; AUC(0-inf) [12]: 1120 ng·h/mL; AUC(0-inf) [13]: 3620 ng·h/mL; half-life [14]: 2.2 h; half-life [15]: 2.7 h; clearance [16]: 26.6 mL/min/kg; Vd [17]: 4.51 L/kg; Tmax [18]: 3 h; Cmax [19]: 454 ng/mL; bioavailability [20]: 58%
37 | 6.55 | 4.71 | Cc1ccccc1Sc1nc2ccc(N(C)C(=O)/C=C/CN(C)C)cc2n2cncc12 | 6.19 | –
